CHO parental Ca = ATP-evoked calcium signal inhibitors, parental CHO, primary screen, counter-screen for OX1R antagonist project, cell-based, fluorescence, Fluo-8 calcium dye; parental CHO-K1, ATP-induced calcium, Fluo-8 fluorescence; inhibition, % at 5.6 µM; actives 0.63% (n = 330,000); AID 463079, 2010;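 active = inhibition above that plate's mean sample inhibition plus 3 SD, cut at about 26% in these data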
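material = parental CHO cells | also added = ATP as calcium-mobilizing challenge | dosing = single point at 5.6 µM | detection = intracellular calcium via Fluo-8 no-wash fluorescent dye | read-out = % inhibition | benchmarks = low control ATP plus DMSO, high control DMSO only | repeats = one well per compound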
GPR7 antagonist = GPR7 receptor antagonists, primary screen, cell-based, fluorescence, single concentration; AID 1861, 2009; actives 1.1% (n = 290,000); inhibition, % at 4.4 µM; Neuropeptides B/W receptor type 1 (Homo sapiens), P48145; GPR7-expressing cells, fluorescence antagonist assay; in the data active = inhibition above about 16%, passing the limit was not always enough;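 also: cells stimulated with the agonist NPW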
Target sequence (P48145 whole entry, looked up): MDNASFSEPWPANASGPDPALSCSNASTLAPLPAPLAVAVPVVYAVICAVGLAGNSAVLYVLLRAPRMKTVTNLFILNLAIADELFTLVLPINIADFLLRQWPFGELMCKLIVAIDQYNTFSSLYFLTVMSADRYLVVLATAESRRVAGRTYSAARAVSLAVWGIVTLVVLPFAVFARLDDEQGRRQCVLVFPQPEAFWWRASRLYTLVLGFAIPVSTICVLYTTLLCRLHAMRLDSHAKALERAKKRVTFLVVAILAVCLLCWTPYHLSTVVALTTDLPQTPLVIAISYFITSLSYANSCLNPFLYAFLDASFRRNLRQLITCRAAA
OX1R antag-1 = OX1R (HCRTR1) antagonists, primary screen, fluorescence, CHO/OX1R cells, Fluo-8 calcium, orexin A | inhibition, % at 5 µM | Fluo-8 calcium fluorescence | actives 0.43% (n = 330,000) | Orexin/Hypocretin receptor type 1 (Homo sapiens), O43613;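 active = inhibition above its plate's threshold, mean inhibition of all tested compounds on the plate plus 3 SD, cut at about 37% in these data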
GalR3 antagonist = GalR3 antagonists in HEK293 cells, primary screen, cell-based, fluorescence readout; Galanin receptor type 3 (Homo sapiens), O60755; HEK293 GalR3-CNG cAMP membrane potential fluorescence; galR3 body fused to GalR1 C-terminus; inhibition, % at 3 µM; actives 0.44% (n = 360,000);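 active = inhibition above the screen-wide average plus 3 SD, cut at about 13% in these data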;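 also: forskolin and galanin both at EC90 stimulate the cells; cAMP rise reported by CNG channel membrane potential dye signal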
Target sequence (O60755 1-299 limits assumed): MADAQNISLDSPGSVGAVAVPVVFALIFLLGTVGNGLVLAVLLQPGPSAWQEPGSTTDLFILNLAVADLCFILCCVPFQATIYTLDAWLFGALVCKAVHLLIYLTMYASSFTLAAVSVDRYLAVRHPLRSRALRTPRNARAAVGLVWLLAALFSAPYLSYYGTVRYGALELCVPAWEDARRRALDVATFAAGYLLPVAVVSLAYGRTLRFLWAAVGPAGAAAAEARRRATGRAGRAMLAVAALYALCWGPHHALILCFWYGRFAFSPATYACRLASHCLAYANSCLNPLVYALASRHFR
OX1R antag-2 = antagonists of human orexin 1 receptor (OX1R); OX1R-expressing cells, FRET antagonist read-out; actives 1.8% (n = 330,000); inhibition, % at 6.6 µM; in the data active = inhibition mostly above about 38%, no sharp cut-off; inactive = mostly below about 40%
Numbers stand for hits. Compounds with a hit are over-represented: about 3.1% of the library has one in this group of screens.

`O=C(Nc1ccccc1C(=O)N1CCOCC1)c1ccc([N+](=O)[O-])cc1` gave CHO parental Ca inactive, GPR7 antagonist inactive, OX1R antag-1 inactive, GalR3 antagonist inactive and OX1R antag-2 47.
Screening CCOc1ccc2nc(SCC(=O)c3ccccc3)sc2c1 returned CHO parental Ca inactive, GPR7 antagonist inactive, OX1R antag-1 inactive, GalR3 antagonist inactive and OX1R antag-2 inactive.
Screening O=C(COC(=O)c1ccc([N+](=O)[O-])s1)Nc1ccccc1 returned CHO parental Ca inactive, GPR7 antagonist inactive, OX1R antag-1 inactive, GalR3 antagonist inactive and OX1R antag-2 72.
`O=C(Nc1cccc(Br)c1)c1cccc(OC(=S)N2CCOCC2)c1` gave CHO parental Ca inactive, GPR7 antagonist inactive, OX1R antag-1 inactive, GalR3 antagonist inactive and OX1R antag-2 inactive.
Screening O=C(NC1CCCc2c1cnn2-c1ccccc1F)c1ccccn1 (stereo not given) returned CHO parental Ca inactive, GPR7 antagonist inactive, OX1R antag-1 inactive, GalR3 antagonist inactive and OX1R antag-2 inactive.
Screening N=c1c(C(=O)NCC2CCCO2)cc2c(=O)n3ccccc3nc2n1C1CCCCC1 (stereo not given) returned CHO parental Ca inactive, GPR7 antagonist inactive, OX1R antag-1 inactive, GalR3 antagonist inactive and OX1R antag-2 inactive.
For O=C(Nc1ccccc1F)C1CCCN1S(=O)(=O)c1ccc(Cl)cc1 (stereo not given) the results were CHO parental Ca inactive, OX1R antag-1 inactive, GalR3 antagonist inactive and OX1R antag-2 46.
C[n+]1ccccc1/C=C/c1ccc([N+](=O)[O-])cc1 was read as CHO parental Ca inactive, GPR7 antagonist inactive, OX1R antag-1 inactive, GalR3 antagonist inactive and OX1R antag-2 36.
For O=C(COC(=O)c1ccc([N+](=O)[O-])s1)Nc1ccc(F)cc1 the results were CHO parental Ca inactive, OX1R antag-1 inactive, GalR3 antagonist inactive and OX1R antag-2 42.
Screening O=C(CCCc1ccccc1)NCCS(=O)(=O)N1CCN(c2ccc(F)cc2)CC1 returned CHO parental Ca inactive, OX1R antag-1 inactive, GalR3 antagonist inactive and OX1R antag-2 inactive.
Screening O=C(Nc1ccc(S(=O)(=O)N2CCCC2)cc1)c1c(F)cccc1F returned CHO parental Ca inactive, GPR7 antagonist inactive, OX1R antag-1 inactive, GalR3 antagonist inactive and OX1R antag-2 inactive.
For Cc1ccc(CS(=O)Cc2ccc(C(=O)NCC(C)c3ccccc3)o2)cc1 (stereo not given) the results were CHO parental Ca inactive, GPR7 antagonist inactive, OX1R antag-1 inactive, GalR3 antagonist inactive and OX1R antag-2 inactive.
`COc1cc(C(=O)NCC(=O)NNC(=O)C2COc3ccccc3O2)cc(OC)c1OC` (stereo not given) gave CHO parental Ca inactive, OX1R antag-1 inactive, GalR3 antagonist inactive and OX1R antag-2 inactive.
Screening O=[N+]([O-])c1ccc(N2CCc3ccccc3C2)cc1 returned CHO parental Ca inactive, GPR7 antagonist inactive, OX1R antag-1 inactive, GalR3 antagonist inactive and OX1R antag-2 52.0.
`O=C(NCCCn1ccnc1)c1ccncc1` gave CHO parental Ca inactive, GPR7 antagonist inactive, OX1R antag-1 inactive, GalR3 antagonist inactive and OX1R antag-2 inactive.
`O=C(c1ccc(S(=O)(=O)N2CCCCCC2)cc1)N1CCN(Cc2ccccc2)CC1` gave CHO parental Ca inactive, OX1R antag-1 inactive, GalR3 antagonist inactive and OX1R antag-2 inactive.
Screening COC(=O)c1ccc(/C(O)=C(\C#N)c2nc3ccccc3s2)cc1 returned CHO parental Ca inactive, GPR7 antagonist inactive, OX1R antag-1 inactive, GalR3 antagonist inactive and OX1R antag-2 inactive.
For COc1ccc([N+](=O)[O-])cc1NC(=O)c1ccc(CN(c2ccccc2)S(C)(=O)=O)cc1 the results were CHO parental Ca inactive, GPR7 antagonist inactive, OX1R antag-1 inactive, GalR3 antagonist inactive and OX1R antag-2 inactive.
`O=C(NCc1ccc(F)cc1)c1cc(-c2ccco2)on1` gave CHO parental Ca 32, GPR7 antagonist inactive, OX1R antag-1 inactive, GalR3 antagonist inactive and OX1R antag-2 inactive.
For CCOc1ccccc1N1CCN(CC(=O)N(C)CC(=O)Nc2ccccc2CC)CC1 the results were GalR3 antagonist inactive.
CN(C(=O)C1CCCN(c2ncnc3c2nc2n3CCCCC2)C1)c1cccc(Cl)c1 (stereo not given) was read as CHO parental Ca inactive, GPR7 antagonist inactive, OX1R antag-1 inactive, GalR3 antagonist inactive and OX1R antag-2 40.3.
Screening Cc1nn(C)c(C)c1NC(=O)Nc1ccc(Cl)c(Cl)c1 returned CHO parental Ca 44, GPR7 antagonist inactive, OX1R antag-1 inactive, GalR3 antagonist inactive and OX1R antag-2 inactive.
CCCC(NCC(O)COc1ccc(-c2ccccc2)cc1)c1ccccc1 (stereo not given) was read as CHO parental Ca 53.4, GPR7 antagonist inactive, OX1R antag-1 inactive, GalR3 antagonist inactive and OX1R antag-2 inactive.
Screening COc1cc2c(cc1NC(=O)c1ccccc1F)CCCC2 returned CHO parental Ca inactive, GPR7 antagonist inactive, OX1R antag-1 inactive, GalR3 antagonist inactive and OX1R antag-2 inactive.
For Cc1ccc(C)c(C(=O)COC(=O)CCCC(=O)Nc2cc(C(F)(F)F)ccc2Cl)c1 the results were CHO parental Ca inactive, GPR7 antagonist inactive, OX1R antag-1 inactive, GalR3 antagonist inactive and OX1R antag-2 inactive.
Screening Cc1cccc(C(=O)n2c(=S)nc3cc(C)ccn32)c1 returned CHO parental Ca inactive, GPR7 antagonist inactive, OX1R antag-1 inactive, GalR3 antagonist inactive and OX1R antag-2 41.4.
Screening CCSc1cc(C)nc2c(-c3ccccc3)cnn12 returned CHO parental Ca inactive, GPR7 antagonist inactive, OX1R antag-1 inactive, GalR3 antagonist inactive and OX1R antag-2 59.
`Cc1c(C(=O)OCC(=O)N(C)Cc2ccc(Cl)cc2)oc2ccccc12` gave CHO parental Ca inactive, OX1R antag-1 inactive, GalR3 antagonist inactive and OX1R antag-2 53.
For CCC(=O)N(CC)C1=C(O)c2ccccc2C(=O)C1=O the results were CHO parental Ca inactive, GPR7 antagonist inactive, OX1R antag-1 inactive, GalR3 antagonist inactive and OX1R antag-2 58.
Cc1ccc(F)c(N=Cc2c(O)c3ccccc3oc2=O)c1 was read as CHO parental Ca inactive, GPR7 antagonist inactive, OX1R antag-1 inactive, GalR3 antagonist inactive and OX1R antag-2 51.1.
`CCN(CC)S(=O)(=O)c1ccc(-c2nnco2)cc1` gave CHO parental Ca inactive, GPR7 antagonist inactive, OX1R antag-1 inactive, GalR3 antagonist inactive and OX1R antag-2 inactive.
CCN(CC)c1ccc(-c2nnc(SCC(=O)N(CCOC)c3c(N)n(CC(C)C)c(=O)[nH]c3=O)o2)cc1 was read as CHO parental Ca inactive, OX1R antag-1 inactive, GalR3 antagonist inactive and OX1R antag-2 57.
`Cc1ccc2c(c1)C(=O)N(CCCCO)C2=O` gave CHO parental Ca inactive, GPR7 antagonist inactive, OX1R antag-1 inactive, GalR3 antagonist inactive and OX1R antag-2 inactive.
